# From ChEMBL document CHEMBL1124821, “Design of an antithrombotic-antihypertensive agent (Wy 27569). Synthesis and evaluation of a series of 2-heteroaryl-substituted dihydropyridines” (J Med Chem, 1990)
# Several values for one entry are separate records, joined by “and”; a condition that tells them apart may be missing. Equal values may be shown once.
# Legend:
# [1] = biological target: Thromboxane-A synthase (Oryctolagus cuniculus); experiment: Inhibition of Thromboxane A2 synthase in rabbit platelets in vitro
# [2] = test system: Rattus norvegicus; experiment: Reduction in blood pressure of rats, 2 hr after 0.03 mmol/kg p.o. administration; type: functional
# Procedure, shortened: (§1)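 Female SHR (250–300 g) kept in 37 °C constant-temperature housing; systolic pressure measured by tail-cuff with a pneumatic pulse transducer. Rats below 155 mmHg discarded. Groups of four given a single oral dose in 0.5% (hydroxypropyl)methylcellulose–0.9% saline (10 mL/kg) or vehicle alone; pressure recorded before dosing and at 2, 6 and 24 h. Analysed by analysis of variance.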
# [3] = test system: Rattus norvegicus; experiment: The compound was tested for reducing blood pressure in rats after 6 hours of 0.03 mmol/kg oral administration.; type: functional
# Procedure, shortened: as §1
# [4] = test system: Rattus norvegicus; experiment: The compound was tested for reducing blood pressure in rats after 2 hours of 0.003 mmol/kg oral administration.; type: functional
# Procedure, shortened: as §1
# [5] = species: Homo sapiens; experiment: The compound was tested for effects of compound on 6-KPGF1alpha production at molar concentration of 10e-5 in human platelet rich plasma; type: functional
# [6] = species: Homo sapiens; experiment: The compound was tested for effects of compound on 6-KPGF1alpha production at molar concentration of 10e-4 in human platelet rich plasma; type: functional
# [7] = test system: Rattus norvegicus; experiment: The compound was tested for plasma levels of TXB2 in rats after 2 hr following dose 10(mg/kg) in oral administration.; type: functional, organism-based
# Procedure, shortened: (§2)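 Female normotensive rats killed by CO₂ asphyxiation 2 h after oral dosing with compound or vehicle (n = 10–13 per group). Blood taken from the posterior vena cava with 1% EDTA, centrifuged at once (10000g, 10 min), and plasma stored at –30 °C. TXB₂ and 6-KPGF1α measured by radioimmunoassay, in pg/mL, mean ± SEM. p < 0.05 versus controls taken as significant.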
# [8] = species: Homo sapiens; experiment: The compound was tested for effects of compound on 6-KPGF1alpha production at molar concentration of 10e-7 in human platelet rich plasma; type: functional
# [9] = species: Homo sapiens; experiment: The compound was tested for effects of compound on 6-KPGF1alpha production at molar concentration of 10e-3 in human platelet rich plasma; type: functional
# [10] = test system: Rattus norvegicus; experiment: The compound was tested for plasma levels of 6-KPGF1alpha in rats after 2 hr following dose 3(mg/kg) in oral administration. (p<0.05); type: functional, organism-based
# Procedure, shortened: as §2
# [11] = species: Homo sapiens; experiment: The compound was tested for effects of compound on TXB2 production at different molar concentration of 10e-5 in human platelet rich plasma; type: functional
# [12] = species: Homo sapiens; experiment: The compound was tested for effects of compound on 6-KPGF1alpha production at molar concentration of 10e-6 in human platelet rich plasma; type: functional
# [13] = test system: Rattus norvegicus; experiment: The compound was tested for plasma levels of 6-KPGF1alpha in rats after 2 hr following dose 10(mg/kg) in oral administration.; type: functional, organism-based
# Procedure, shortened: as §2
# [14] = species: Homo sapiens; experiment: The compound was tested for effects of compound on TXB2 production at different molar concentration of 10e-6 in human platelet rich plasma; type: functional
# [15] = test system: Rattus norvegicus; experiment: The compound was tested for plasma levels of TXB2 in rats after 2 hr following dose 3(mg/kg) in oral administration.; type: functional, organism-based
# Procedure, shortened: as §2
# [16] = species: Homo sapiens; experiment: The compound was tested for effects of compound on TXB2 production at different molar concentration of 10e-3 in human platelet rich plasma; type: functional
# [17] = species: Homo sapiens; experiment: The compound was tested for effects of compound on TXB2 production at different molar concentration of 10e-4 in human platelet rich plasma; type: functional
# [18] = species: Homo sapiens; experiment: The compound was tested for effects of compound on TXB2 production at different molar concentration of 10e-7 in human platelet rich plasma; type: functional
# [19] = test system: Rattus norvegicus; experiment: The compound was tested for reducing blood pressure in rats after 6 hours of 0.03 mmol/kg oral administration; type: functional
# Procedure, shortened: as §1
# [20] = test system: Rattus norvegicus; experiment: The compound was tested for plasma levels of 6-KPGF1alpha in rats after 2 hr following dose 0.3(mg/kg) in oral administration; type: functional, organism-based
# Procedure, shortened: as §2
# [21] = test system: Rattus norvegicus; experiment: The compound was tested for plasma levels of TXB2 in rats after 2 hr following dose 0.3(mg/kg) in oral administration; type: functional, organism-based
# Procedure, shortened: as §2
# [22] = species: Homo sapiens; experiment: The compound was tested for effects of compound on TXB2 production at molar concentration of 10e-6 in human platelet rich plasma; type: functional
# [23] = species: Homo sapiens; experiment: The compound was tested for effects of compound on TXB2 production at molar concentration of 10e-5 in human platelet rich plasma; type: functional
# [24] = test system: Rattus norvegicus; experiment: The compound was tested for plasma levels of TXB2 in rats after 2 hr following dose 10(mg/kg) in oral administration; type: functional, organism-based
# Procedure, shortened: as §2
# [25] = species: Homo sapiens; experiment: The compound was tested for effects of compound on TXB2 production at molar concentration of 10e-7 in human platelet rich plasma; type: functional
# [26] = test system: Rattus norvegicus; experiment: The compound was tested for reducing blood pressure in rats after 2 hours of 0.03 mmol/kg oral administration; type: functional
# Procedure, shortened: as §1
# [27] = test system: Rattus norvegicus; experiment: The compound was tested for plasma levels of TXB2 in rats after 2 hr following dose 3(mg/kg) in oral administration (P<0.05); type: functional, organism-based
# Procedure, shortened: as §2
# [28] = test system: Rattus norvegicus; experiment: The compound was tested for plasma levels of TXB2 in rats after 2 hr following dose 1(mg/kg) in oral administration; type: functional, organism-based
# Procedure, shortened: as §2
# [29] = test system: Rattus norvegicus; experiment: The compound was tested for plasma levels of 6-KPGF1alpha in rats after 2 hr following dose 3(mg/kg) in oral administration; type: functional, organism-based
# Procedure, shortened: as §2
# [30] = test system: Rattus norvegicus; experiment: The compound was tested for reducing blood pressure in rats after 2 hours of 0.003 mmol/kg oral administration; type: functional
# Procedure, shortened: as §1
# [31] = species: Homo sapiens; experiment: The compound was tested for effects of compound on TXB2 production at molar concentration of 10e-3 in human platelet rich plasma; type: functional
# [32] = test system: Rattus norvegicus; experiment: The compound was tested for plasma levels of TXB2 in rats after 2 hr following dose 3(mg/kg) in oral administration. (p<0.05); type: functional, organism-based
# Procedure, shortened: as §2
# [33] = species: Homo sapiens; experiment: The compound was tested for effects of compound on TXB2 production at molar concentration of 10e-4 in human platelet rich plasma; type: functional
# [34] = test system: Rattus norvegicus; experiment: The compound was tested for reducing blood pressure in rats after 6 hours of 0.003 mmol/kg oral administration.; type: functional
# Procedure, shortened: as §1
compound,measurement,setting,value
CCOC(=O)C1=C(CCn2ccnc2)N=C(CCn2ccnc2)/C(=C(/O)OCC)C1c1cccc([N+](=O)[O-])c1 (stereo unspecified),IC50,[1],5.3 µM
CCO/C(O)=C1\C(C)=NC(Cn2ccnc2)=C(C(=O)OC)C1c1cccc(C(F)(F)F)c1Cl (stereo unspecified),IC50,[1],125 µM
same,Decrease in blood pressure,[2],16%
CCO/C(O)=C1\C(Cn2ccnc2)=NC(C)=C(C(=O)OC)C1c1cccc(C(F)(F)F)c1Cl (stereo unspecified),Decrease in blood pressure,[2],60%
same,Decrease in blood pressure,[3],52%
same,Decrease in blood pressure,[4],16%
CCOC(=O)C1=C(C)NC(C)=C(C(=O)OC)C1c1cccc([N+](=O)[O-])c1 (stereo unspecified) [NITRENDIPINE],Production,[5],136%
same,Production,[6],121%
same,Decrease in blood pressure,[2],33%
same,Plasma concentration,[7],562 pg/mL
same,Production,[8],112%
same,Production,[9],96%
same,Plasma concentration,[10],62 pg/mL
same,Production,[11],81%
same,Production,[12],113%
same,Plasma concentration,[13],60 pg/mL
same,Production,[14],84%
same,Plasma concentration,[15],564 pg/mL
same,Production,[16],35%
same,Production,[17],40%
same,Production,[18],87%
CCO/C(O)=C1\C(Cn2ccnc2)=NC(C)=C(C(=O)OC(C)C)C1c1cccc([N+](=O)[O-])c1.Cl (stereo unspecified),Decrease in blood pressure,[2],21%
same,Decrease in blood pressure,[3],19%
CCO/C(O)=C1\C(COCCn2ccnc2)=NC(C)=C(C(=O)OC)C1c1cccc([N+](=O)[O-])c1.Cl (stereo unspecified),Decrease in blood pressure,[2],56%
same,Decrease in blood pressure,[19],42%
COC(=O)C1=C(C)N=C(Cn2ccnc2)/C(=C(/O)OC)C1c1cccc([N+](=O)[O-])c1.Cl (stereo unspecified),Decrease in blood pressure,[2],42%
same,Decrease in blood pressure,[3],27%
CCO/C(O)=C1\C(Cn2ccnc2)=NC(C)=C(C(=O)OC)C1c1cccc([N+](=O)[O-])c1.Cl (stereo unspecified),Production,[5],119%
same,Production,[6],431%
same,Plasma level,[20],22 pg/mL
same,Plasma level,[21],484 pg/mL
same,Production,[22],67%
same,Production,[8],100%
same,Production,[9],460%
same,Production,[23],43%
same,Production,[12],112%
same,Plasma level,[24],280 pg/mL
same,Plasma level,[13],94 pg/mL
same,Production,[25],92%
same,Decrease in blood pressure,[26],51%
same,Plasma level,[27],330 pg/mL
same,Plasma level,[28],402 pg/mL
same,Plasma level,[29],68 pg/mL
same,Production,[16],0%
same,Decrease in blood pressure,[19],38% and 28%
same,Decrease in blood pressure,[30],34%
same,Production,[17],10%
CCO/C(O)=C1\C(Cn2ccnc2)=NC(C)=C(C(=O)OC)C1c1ccccc1Cl (stereo unspecified),IC50,[1],0.5 µM
same,Decrease in blood pressure,[2],31%
same,Decrease in blood pressure,[3],15%
O=C(O)c1ccc(OCCn2ccnc2)cc1 [DAZOXIBEN],Production,[5],603%
same,Production,[6],460%
same,Production,[22],69%
same,Plasma level,[7],270 pg/mL and 202 pg/mL
same,Production,[8],115%
same,Production,[9],345%
same,Production,[31],2%
same,Production,[23],21%
same,Production,[12],463%
same,Production,[25],97.5%
same,Plasma level,[15],384 pg/mL
same,Plasma level,[32],384 pg/mL
same,Production,[33],5%
CCOC(=O)C1=C(C)N=C(CCn2ccnc2)/C(=C(/O)OCC)C1c1ccccc1[N+](=O)[O-].O=C(O)/C=C\C(=O)O (stereo unspecified),IC50,[1],2.3 µM
same,Decrease in blood pressure,[2],44%
CCO/C(O)=C1\C(Cn2ccnc2)=NC(C)=C(C(=O)OC)C1c1cccc(Cl)c1Cl (stereo unspecified),Decrease in blood pressure,[2],54%
same,Decrease in blood pressure,[3],49%
same,Decrease in blood pressure,[34],20%
same,Decrease in blood pressure,[4],40%
CCOC(=O)C1=C(C)N=C(Cn2ccnc2)/C(=C(/O)OCC)C1c1cccc([N+](=O)[O-])c1.Cl (stereo unspecified),Decrease in blood pressure,[2],47%
same,Decrease in blood pressure,[3],13%
CCOC(=O)C1=C(COc2cccnc2)NC(C)=C(C(=O)OC)C1c1cccc([N+](=O)[O-])c1.Cl (stereo unspecified),Decrease in blood pressure,[2],40%
CCO/C(O)=C1\C(C)=NC(Cn2ccnc2)=C(C(=O)OC)C1c1cccc([N+](=O)[O-])c1 (stereo unspecified),IC50,[1],2.2 µM
Br.CCO/C(O)=C1\C(Cn2ccnc2)=NC(C)=C(C(=O)OC)C1c1c(F)cccc1Cl (stereo unspecified),IC50,[1],19.5 µM
same,Decrease in blood pressure,[2],48% and 35%
CCO/C(O)=C1\C(COCc2cccnc2)=NC(C)=C(C(=O)OC)C1c1cccc([N+](=O)[O-])c1.Cl (stereo unspecified),Decrease in blood pressure,[2],18%
CCO/C(O)=C1\C(Cn2ccnc2)=NC(C)=C(C(=O)OC)C1c1ccccc1OC(F)F (stereo unspecified),Decrease in blood pressure,[2],55% and 48%
CCO/C(O)=C1\C(C)=NC(Cn2ccnc2)=C(C(=O)OC)C1c1ccccc1OC(F)F (stereo unspecified),IC50,[1],25 µM
same,Decrease in blood pressure,[2],48%
same,Decrease in blood pressure,[3],31%
CCO/C(O)=C1\C(Cn2ccnc2)=NC(C)=C(C(=O)OC)C1c1ccccc1[N+](=O)[O-] (stereo unspecified),Decrease in blood pressure,[2],59%
same,Decrease in blood pressure,[3],56%
same,Decrease in blood pressure,[34],14%
same,Decrease in blood pressure,[4],44%
CCO/C(O)=C1\C(COCCc2cccnc2)=NC(C)=C(C(=O)OC)C1c1cccc([N+](=O)[O-])c1.Cl (stereo unspecified),Decrease in blood pressure,[2],40%
CCO/C(O)=C1\C(Cn2ccnc2)=NC(Cn2ccnc2)=C(C(=O)OC)C1c1cccc([N+](=O)[O-])c1 (stereo unspecified),IC50,[1],0.6 µM
